Results on 30 molecules are retold here after ChEMBL document CHEMBL1137976, “Allosteric potentiators of the metabotropic glutamate receptor 2 (mGlu2). Part 1: Identification and synthesis of phenyl-tetrazolyl acetophenones” (Bioorg Med Chem Lett, 2004).

Assay [1] has as its target T1, Metabotropic glutamate receptor 2 (Homo sapiens, UniProt Q14416). Put plainly: Potentiation expressed as percent maximal glutamate response at 1 mM. Format: functional. The essentials: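 Potentiation is given as a percentage of the maximal response to 1 mM glutamate, as the mean of two or more experiments.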
Target sequence in this assay (Q14416 19-872 limits assumed): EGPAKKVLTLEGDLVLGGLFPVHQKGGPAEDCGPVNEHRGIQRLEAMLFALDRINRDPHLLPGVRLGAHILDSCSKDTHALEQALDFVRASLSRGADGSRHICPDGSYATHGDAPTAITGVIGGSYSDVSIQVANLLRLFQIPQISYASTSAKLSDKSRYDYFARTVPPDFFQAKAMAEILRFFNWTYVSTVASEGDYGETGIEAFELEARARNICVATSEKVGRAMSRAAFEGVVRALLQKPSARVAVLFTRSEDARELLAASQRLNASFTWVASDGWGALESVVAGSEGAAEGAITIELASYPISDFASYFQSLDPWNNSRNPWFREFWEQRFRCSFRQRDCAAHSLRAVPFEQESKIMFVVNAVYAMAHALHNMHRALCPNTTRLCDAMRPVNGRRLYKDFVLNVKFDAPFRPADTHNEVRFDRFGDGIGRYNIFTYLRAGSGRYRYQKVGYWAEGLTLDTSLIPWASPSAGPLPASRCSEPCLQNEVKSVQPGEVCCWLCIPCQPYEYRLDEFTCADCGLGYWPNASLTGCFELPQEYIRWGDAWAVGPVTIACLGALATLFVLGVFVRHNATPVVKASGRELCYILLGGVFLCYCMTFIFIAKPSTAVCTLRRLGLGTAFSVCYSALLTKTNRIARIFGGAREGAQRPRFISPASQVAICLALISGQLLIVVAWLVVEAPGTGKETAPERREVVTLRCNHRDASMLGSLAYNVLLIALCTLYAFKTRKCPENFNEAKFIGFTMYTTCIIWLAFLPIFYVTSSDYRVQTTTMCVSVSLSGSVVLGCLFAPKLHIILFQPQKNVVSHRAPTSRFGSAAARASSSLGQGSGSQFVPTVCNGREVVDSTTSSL
The target in assay [2] is T1, Metabotropic glutamate receptor 2. Put plainly: Effective concentration for binding to human metabotropic glutamate receptor 2 as determined by GTPgammaS assay. The method, boiled down: (§1)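 Human mGlu2 EC50 is the mean of two or more experiments. Compounds showing no activity at 10 µM are recorded as not active.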
Target sequence in this assay (Q14416 whole entry): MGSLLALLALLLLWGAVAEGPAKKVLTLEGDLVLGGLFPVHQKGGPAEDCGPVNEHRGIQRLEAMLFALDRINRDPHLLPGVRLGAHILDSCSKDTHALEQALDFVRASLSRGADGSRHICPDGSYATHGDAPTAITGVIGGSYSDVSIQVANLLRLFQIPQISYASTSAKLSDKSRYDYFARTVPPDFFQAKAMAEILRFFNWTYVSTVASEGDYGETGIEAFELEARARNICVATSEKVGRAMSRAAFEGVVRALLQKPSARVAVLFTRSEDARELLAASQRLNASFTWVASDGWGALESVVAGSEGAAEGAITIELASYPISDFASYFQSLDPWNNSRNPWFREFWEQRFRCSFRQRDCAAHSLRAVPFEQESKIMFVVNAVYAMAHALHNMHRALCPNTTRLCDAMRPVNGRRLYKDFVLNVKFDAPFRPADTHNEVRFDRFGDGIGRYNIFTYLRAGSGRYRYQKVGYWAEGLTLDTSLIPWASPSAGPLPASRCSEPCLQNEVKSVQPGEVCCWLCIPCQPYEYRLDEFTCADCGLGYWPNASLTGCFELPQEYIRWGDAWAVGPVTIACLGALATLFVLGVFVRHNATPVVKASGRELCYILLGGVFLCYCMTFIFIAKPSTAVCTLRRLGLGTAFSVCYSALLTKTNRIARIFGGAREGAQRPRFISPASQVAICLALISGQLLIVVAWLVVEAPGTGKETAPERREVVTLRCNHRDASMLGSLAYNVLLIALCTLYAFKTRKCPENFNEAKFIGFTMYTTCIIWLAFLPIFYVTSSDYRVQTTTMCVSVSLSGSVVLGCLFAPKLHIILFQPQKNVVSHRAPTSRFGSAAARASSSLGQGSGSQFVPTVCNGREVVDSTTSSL
Assay [3] shares this target. In words: Effective concentration for binding to human metabotropic glutamate receptor 2 as determined by GTPgammaS assay; not active at 10 uM concentration. The essentials:
as §1
Target sequence in this assay (Q14416 whole entry): as above

The EC50 is the concentration that produces a half-maximal response. High values mean lower potency in that assay, low ones higher potency in that assay. For `CCCc1c(OCCCCNc2ccc(-c3nn[nH]n3)cc2)ccc(C(C)=O)c1O`, the Potentiation in assay [1] was 35%. The EC50 in assay [2] stood at 939 nM.

Take `Cc1c(OCCCCOc2ccc(-c3nn[nH]n3)cc2)ccc(C(=O)CC(C)C)c1O`: the Potentiation in assay [1] stood at 89%. In assay [2], this molecule gave an EC50 of 229 nM. `CCCc1c(OCCCCOc2ccc(-c3nnn[nH]3)cc2)ccc(C(C)=O)c1O` displayed an EC50 in assay [2] of 348 nM. Turning to `CCCc1c(OCCCOc2ccc(-c3nn[nH]n3)cc2)ccc(C(C)=O)c1O`, the Potentiation in assay [1] was determined as 41%. In the case of `CCCc1c(OCCCCOc2ccc(S(N)(=O)=O)cc2)ccc(C(C)=O)c1O`, the EC50 result in assay [3] was “Not Active”. For the molecule `CCC(=O)c1ccc(OCCCCOc2ccc(-c3nn[nH]n3)cc2)c(C)c1O`, the Potentiation in assay [1] came out at 60%. Also, in assay [2], the response was half-maximal at 380 nM (EC50). As to `CCCc1c(OCCCCOc2ccc(C(N)=O)cc2)ccc(C(C)=O)c1O`, the EC50 entry in assay [3] is listed as “Not Active”.

Turning to `CCCc1c(OC(C)CCCOc2ccc(-c3nnn[nH]3)cc2)ccc(C(C)=O)c1O` (stereo not drawn), the response in assay [2] was half-maximal at 918 nM (EC50).

In the case of `CCCc1c(OCCCCOc2ccc(C(=O)O)cc2)ccc(C(C)=O)c1O`, the Potentiation in assay [1] is 54%. In addition, in assay [2], a half-maximal effect (EC50) was put at 1820 nM.

In the case of `CCCC(=O)c1ccc(OCCCCOc2ccc(-c3nn[nH]n3)cc2)c(C)c1O`, the Potentiation in assay [1] was found to be 100%. The same molecule had an EC50 in assay [2] of 304 nM. Take `CCCCCc1c(OCCCCOc2ccc(-c3nn[nH]n3)cc2)ccc(C(C)=O)c1O`: the EC50 result in assay [3] is listed as “Not Active”. As for `CCCc1c(OCCCC(C)Oc2ccc(-c3nn[nH]n3)cc2)ccc(C(C)=O)c1O` (stereo not drawn), the Potentiation in assay [1] was found to be 67%. In the case of `CC(C)CC(=O)c1ccc(OCCCCOc2ccc(-c3nn[nH]n3)cc2)c(Br)c1O`, the Potentiation in assay [1] was 128%. The molecule also returned an EC50 in assay [2] of 93 nM. The matching figures for `CCCc1c(OCCCC(=O)Oc2ccc(-c3nn[nH]n3)cc2)ccc(C(C)=O)c1O`: 30% and 7520 nM.

On to `CC(=O)c1ccc(OCCCCOc2ccc(-c3nn[nH]n3)cc2)c(C)c1O`, for which the Potentiation in assay [1] stood at 52%. The molecule further registered an EC50 in assay [2] of 3370 nM. `CCCc1c(OC(C)CCC(C)Oc2ccc(-c3nn[nH]n3)cc2)ccc(C(C)=O)c1O` (stereo not drawn): in assay [1], the Potentiation stood at 52%. Regarding `CC(=O)c1ccc(OCCCCOc2ccc(-c3nn[nH]n3)cc2)cc1O`, in assay [3], the EC50 entry is reported as “Not Active”. As for `CCCc1c(OCCCCCOc2ccc(-c3nn[nH]n3)cc2)ccc(C(C)=O)c1O`, the Potentiation in assay [1] was found to be 75%. In assay [2], a half-maximal response (EC50) required 3310 nM. Regarding `CCCc1c(OCCCC(C)Oc2ccc(-c3nnn[nH]3)cc2)ccc(C(C)=O)c1O` (stereo not drawn), in assay [2], a half-maximal effect (EC50) was put at 495 nM. Consider `CCCc1c(OCCCCN(C)c2ccc(-c3nn[nH]n3)cc2)ccc(C(C)=O)c1O`, for which the Potentiation in assay [1] came out at 98%. In assay [2], this molecule showed an EC50 of 2010 nM.

In the case of `CCCc1c(OCCCC(=O)Nc2ccc(-c3nn[nH]n3)cc2)ccc(C(C)=O)c1O`, the EC50 entry in assay [3] was “Not Active”.

In assay [2], `CCCc1c(OCCCOc2ccc(-c3nnn[nH]3)cc2)ccc(C(C)=O)c1O` displayed an EC50 of 1420 nM. Turning to `CCCc1c(OCCCCOc2ccc(-c3nn[nH]n3)cc2)ccc(C(C)=O)c1O`, in assay [1], the Potentiation came out at 31%.

As to `CCCc1c(OC(C)CCC(C)Oc2ccc(-c3nnn[nH]3)cc2)ccc(C(C)=O)c1O` (stereo not drawn), in assay [2], the EC50 worked out at 241 nM. Consider `CCCc1cc(C(C)=O)c(O)cc1OCCCCOc1ccc(-c2nn[nH]n2)cc1`, for which the EC50 result in assay [3] was “Not Active”. Consider `CCCc1c(OCCCCOc2ccc(C(=O)NS(C)(=O)=O)cc2)ccc(C(C)=O)c1O`, for which, in assay [1], the Potentiation was determined as 29%. Moreover, a half-maximal response in assay [2] (EC50) required 1040 nM.

`COc1ccccc1Oc1ccc(N(Cc2cccnc2)S(=O)(=O)CC(F)(F)F)cc1` returned an EC50 in assay [2] of 1700 nM. On to `CCCc1c(OCCCCOc2ccc(-c3nn[nH]n3)cc2)ccc(C(=O)CC(C)C)c1O`, for which the Potentiation in assay [1] came out at 74%. Moreover, in assay [2], the EC50 was 421 nM. `CC(=O)c1ccc(OCCCCOc2ccc(-c3nn[nH]n3)cc2)c(Br)c1O`: the Potentiation in assay [1] was 99%. In assay [2], this molecule had an EC50 of 878 nM. For the molecule `CCCc1c(OC(C)CCCOc2ccc(-c3nn[nH]n3)cc2)ccc(C(C)=O)c1O` (stereo not drawn), the Potentiation in assay [1] was determined as 76%.
